Screening data: PubChem BioAssay, The Scripps Research Institute Molecular Screening Center
Shown are actives, neighbours in structure and some others; about 3.4% of the full set was active somewhere.
CHRM1 antagonist: blocks human M1 muscarinic receptor | CHO-K1 hM1, Fluo-8 calcium fluorescence, ACh EC80 antagonist | inhibition, % at 3 µM | 360,000 compounds, 1.3% hits | AID 588852;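 active = percent inhibition above its own plate's cutoff, namely the mean of that plate's compound wells plus 3 SD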;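 note: peak over basal fluorescence ratio during 140 s after agonist addition; 0% = ACh EC80 plus DMSO and 100% = DMSO alone without agonist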
CHRM1 agonist: activates human CHRM1 receptor. 360,000 compounds, 0.33% hits. CHO-K1 hM1, Fluo-8 calcium fluorescence, agonist mode; 0% DMSO, 100% acetylcholine EC100. P11229. activation, % at 3 µM. AID 588814;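 active = activation above the run's mean compound activation plus 3 SD, cut at about 16% in these data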;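 note: peak over basal fluorescence ratio within a 140 s kinetic read after compound addition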
M1 PAM: positive allosteric modulators of human M1 muscarinic receptor | activation, % at 3 µM | CHO-K1 hM1, Fluo-8 calcium fluorescence, ACh EC20; 0% = ACh EC20, 100% = maximal ACh | P11229 | 360,000 compounds, 0.088% hits; in the data active = activation above about 19%, passing the limit was not always enough
TAAR1 antagonist: antagonists of human TAAR1 | CHO RD-HGA16 TAAR1, Fluo-8 calcium fluorescence, antagonist | inhibition, % at 3 µM | 360,000 compounds, 1.5% hits | AID 624466;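 active = inhibition above a per-plate cutoff, the mean inhibition of test compounds on that plate plus 3 SD, cut at about 49% in these data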;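 note: 0% = DMSO plus EC80 beta-PEA response and 100% = DMSO alone without agonist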
Target sequence (Q96RJ0 whole entry, looked up): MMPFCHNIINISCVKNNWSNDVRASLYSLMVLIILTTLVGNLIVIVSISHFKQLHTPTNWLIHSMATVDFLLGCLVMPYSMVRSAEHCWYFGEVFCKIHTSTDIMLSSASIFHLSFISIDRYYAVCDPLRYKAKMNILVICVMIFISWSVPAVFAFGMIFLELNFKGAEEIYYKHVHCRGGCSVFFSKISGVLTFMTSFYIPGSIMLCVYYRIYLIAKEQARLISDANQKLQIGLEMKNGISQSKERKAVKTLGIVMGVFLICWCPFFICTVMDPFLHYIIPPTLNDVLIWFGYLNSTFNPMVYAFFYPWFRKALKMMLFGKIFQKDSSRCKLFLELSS
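Test system – hTAAR1-expressing CHO RD-HGA16 cells, Gα16-coupled · Reagent – β-PEA at EC80 concentration, post-compound challenge · Compound dosing – 3 µM, single point · Timing – 140 s kinetic read after compound, 140 s after agonist · Detection – Fluo-8 intracellular calcium dye fluorescence, real-time kinetic reads · Control set – DMSO and EC80 PEA controls · Repeats – n of 1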
TAAR1 agonist: human TAAR1 agonism | CHO RD-HGA16 TAAR1, Fluo-8 calcium fluorescence; vehicle wells 0%, saturating PEA agonist 100% | AID 624467 | activation, % at 3 µM | 360,000 compounds, 0.99% hits | Q96RJ0;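 active = activation above the mean activation of all test compounds in the run plus 3 SD, cut at about 38% in these data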
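Repeats: no replicates (n 1) | Material: CHO-derived RD-HGA16 cells with stable Gα16 and human TAAR1 | Technique: Kinetic Fluo-8 calcium fluorescence | Schedule: 17-24 h seeding, 75 min 37 °C dye, 30 min RT | Evaluation: % activation from peak over basal fluorescence ratio, DMSO-to-PEA scaled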
Numbers without * were called inactive.

How did Cc1cc(N2CCN(C(=O)OC(C)(C)C)C[C@H]2C)ccc1N1C[C@@H](C)O[C@@H](C)C1 do in these assays?
TAAR1 antagonist: -9; TAAR1 agonist: 3

What do the screens show for `CCCCOc1ccc(C(=O)NCC(=O)N2CCN(Cc3ccc4c(c3)OCO4)CC2)cc1`?
CHRM1 antagonist: 30*; CHRM1 agonist: -6; M1 PAM: -16; TAAR1 antagonist: -15; TAAR1 agonist: 1

What do the screens show for `O=C(COC(=O)c1cc([N+](=O)[O-])ccc1NCCO)Nc1cccc(S(=O)(=O)N2CCCC2)c1`?
CHRM1 antagonist: 40*; CHRM1 agonist: -7; M1 PAM: -19; TAAR1 antagonist: 32; TAAR1 agonist: 3

Results for O=C(c1ccc(N2CCN(C(=O)c3ccc(F)cc3F)CC2)cc1)c1cccc(F)c1 ?
CHRM1 antagonist: 25; CHRM1 agonist: 1; M1 PAM: -14; TAAR1 antagonist: 63*; TAAR1 agonist: 4

What do the screens show for `CCCCNC(=O)C1C(c2ccc(OC)cc2)=Nc2ccccc2N1C(=O)c1ccc2ncccc2c1` (stereo unspecified)?
TAAR1 antagonist: -11; TAAR1 agonist: -1

Results for COc1ccc(NC(=O)COC(=O)c2cc(S(=O)(=O)N3CCCC3)ccc2O)cc1 ?
CHRM1 antagonist: 0; CHRM1 agonist: 2; M1 PAM: 1; TAAR1 antagonist: 6; TAAR1 agonist: 4

Results for CC(C)C[C@H]1COc2cccc(N3CCSCC3)c2S(=O)(=O)N1 ?
TAAR1 antagonist: -2; TAAR1 agonist: -1

How did CSc1ccc(CN2CCC(C)(Oc3ccc(CC#N)cc3)C2)cc1 (stereo unspecified) do in these assays?
CHRM1 antagonist: 29*; CHRM1 agonist: -8; M1 PAM: -24; TAAR1 antagonist: -9; TAAR1 agonist: 1

What do the screens show for `O=C(CCc1ccccc1)NCCSCc1c(F)cccc1Cl`?
CHRM1 antagonist: -5; CHRM1 agonist: -6; M1 PAM: 4; TAAR1 antagonist: 2; TAAR1 agonist: 0

How did O=C(NC1CCCCC1)c1cc2ccccc2cc1O do in these assays?
CHRM1 antagonist: -25; CHRM1 agonist: 1; M1 PAM: 24*; TAAR1 antagonist: -5; TAAR1 agonist: -3

Results for Cc1cc(C)c2c(=O)n(CC(=O)N3CCC(N4CCCCC4)CC3)sc2n1 ?
CHRM1 antagonist: -14; CHRM1 agonist: 14; M1 PAM: 4; TAAR1 antagonist: -37; TAAR1 agonist: 1

How did O=C(C(=O)N1CCC(CNS(=O)(=O)Cc2ccccc2)CC1)c1cccs1 do in these assays?
TAAR1 antagonist: -10; TAAR1 agonist: 1

What do the screens show for `O=C(NC1CCCC1)[C@@H]1CCCN1C(=O)[C@H](Cc1cccnc1)NC(=O)N1CCOCC1`?
TAAR1 antagonist: -6; TAAR1 agonist: 3

Results for COc1ccc(NC(=O)c2cc(-c3ccc(C)o3)nc3ccccc23)cc1OC ?
CHRM1 antagonist: 6; CHRM1 agonist: 0; M1 PAM: -8; TAAR1 antagonist: 38; TAAR1 agonist: 13

What do the screens show for `Clc1ccc(Cn2ncc3c(N4CCCC4)ncnc32)cc1`?
CHRM1 antagonist: -25; CHRM1 agonist: -7; M1 PAM: 5; TAAR1 antagonist: 10; TAAR1 agonist: 13

What do the screens show for `CCN(C(=O)COC(=O)c1ccccc1NCCO)C1CCS(=O)(=O)C1` (stereo unspecified)?
CHRM1 antagonist: 1; CHRM1 agonist: -3; M1 PAM: 1; TAAR1 antagonist: -14; TAAR1 agonist: 1

What do the screens show for `Cc1cccc[n+]1CC(=O)c1ccc2c(c1)OCCO2`?
CHRM1 antagonist: 28*; CHRM1 agonist: -11; M1 PAM: -27; TAAR1 antagonist: -14; TAAR1 agonist: 0

Results for CC1CN(C)C(C)C/C1=N/Oc1ccccc1[N+](=O)[O-] (stereo unspecified) ?
CHRM1 antagonist: 42*; CHRM1 agonist: -6; M1 PAM: -16; TAAR1 antagonist: -2; TAAR1 agonist: 4

How did O=C(/C=C(\Nc1cccc(Cl)c1F)c1ccccc1)c1ccccc1 do in these assays?
TAAR1 antagonist: 19; TAAR1 agonist: -2

Results for Nc1c(C(=O)NCc2ccccc2)nnn1Cc1ccc(F)cc1 ?
CHRM1 antagonist: -5; CHRM1 agonist: 20*; M1 PAM: 4; TAAR1 antagonist: 6; TAAR1 agonist: 41*

What do the screens show for `O=C(Cc1ccccc1)N/N=C/C=C/c1ccccc1[N+](=O)[O-]`?
CHRM1 antagonist: -18; CHRM1 agonist: 2; M1 PAM: 22; TAAR1 antagonist: 5; TAAR1 agonist: 1

How did c1ccc(COc2ccc(-c3cc4nc(NCCCn5ccnc5)ccn4n3)cc2)cc1 do in these assays?
CHRM1 antagonist: 19; CHRM1 agonist: -5; M1 PAM: -10; TAAR1 antagonist: 53*; TAAR1 agonist: 15

What do the screens show for `CCOC(=O)N1CCN(C(=O)c2ccc3c(=O)n(CCC4=CCCCC4)c(=O)[nH]c3c2)CC1`?
CHRM1 antagonist: 66*; CHRM1 agonist: -5; M1 PAM: -23; TAAR1 antagonist: -5; TAAR1 agonist: 2

How did Cc1ccc(CCNC(=O)c2ccc(CS(=O)(=O)Cc3ccccc3F)o2)cc1 do in these assays?
CHRM1 antagonist: 20; CHRM1 agonist: -2; M1 PAM: -12; TAAR1 antagonist: 32; TAAR1 agonist: 18

Results for COC(=O)c1c(C)oc2ccc(N(C(=O)c3ccncc3)S(=O)(=O)c3ccc4ccccc4c3)cc12 ?
CHRM1 antagonist: 11; CHRM1 agonist: 2; M1 PAM: -8; TAAR1 antagonist: 50*; TAAR1 agonist: 2

Results for CCOC(=O)c1c(-c2cc(OC)c(OC)c(OC)c2)csc1N ?
CHRM1 antagonist: -15; CHRM1 agonist: -3; M1 PAM: 5; TAAR1 antagonist: -22; TAAR1 agonist: 6

Results for CCc1[nH]nc(C(=O)NC2CCCN(Cc3ccccc3F)C2)c1C (stereo unspecified) ?
CHRM1 antagonist: 40*; CHRM1 agonist: -5; M1 PAM: -14; TAAR1 antagonist: -3; TAAR1 agonist: 4

Results for Cc1cc(C)cc(C(O)c2ncc(-c3ccccc3F)[nH]2)c1 (stereo unspecified) ?
CHRM1 antagonist: -8; CHRM1 agonist: 3; M1 PAM: 15; TAAR1 antagonist: 5; TAAR1 agonist: 9

How did COC(=O)C[C@@H]1CC[C@H](NC(=O)Nc2cccc(F)c2)[C@@H](CO)O1 do in these assays?
TAAR1 antagonist: 17; TAAR1 agonist: 0

How did CC1CCN(CCNC(=O)C2CCN(S(=O)(=O)c3cccc4nsnc34)CC2)CC1 do in these assays?
CHRM1 antagonist: 26; CHRM1 agonist: -5; M1 PAM: -10; TAAR1 antagonist: -7; TAAR1 agonist: 8

How did CCCNS(=O)(=O)c1cccc(C(=O)OCc2cc(=O)oc3cc(OC)ccc23)c1 do in these assays?
CHRM1 antagonist: 21; CHRM1 agonist: -3; M1 PAM: -17; TAAR1 antagonist: 52*; TAAR1 agonist: 9
